Activity calls are given as the source filed them. No cut-off for these calls is given here.
Tests used:
[1] = molecular target: Aldo-keto reductase family 1 member B1 (Bos taurus) (UniProt P16116); assay: Inhibition of bovine lens ALR2 at 25 uM; conditions: Lens of camera-type eye
[2] = molecular target: Aldo-keto reductase family 1 member B1 (Bos taurus, UniProt P16116); assay: Inhibition of bovine lens ALR2; design: species or system Lens of camera-type eye
How it was run: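 ALR2 was purified from bovine lens by DE-52 ion exchange and Matrex Orange A affinity chromatography (0.8 U/mg). Assay at 37 °C with 4.67 mM D,L-glyceraldehyde and 0.11 mM NADPH in 0.25 M sodium phosphate pH 6.8, 0.38 M ammonium sulfate and 0.5 mM EDTA, with 1% (v/v) DMSO. IC50 was fitted by nonlinear one-site competition on log dose-inhibition curves from ≥7 concentrations; 95% confidence limits given.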

[3] = test system: Brain; assay: Antioxidant activity against FeCl3/ascorbic acid-induced lipid peroxidation in rat brain homogenate at 100 uM by TBARS assay; format: functional, tissue-based
How it was run: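 Fresh rat brain homogenised 10% (w/v) in phosphate buffer pH 7.4. Homogenate was incubated with 20 µM FeCl3 and 100 µM ascorbic acid (final) plus compound (100 uM) or α-tocopherol for 30 min at 37 °C. Thiobarbituric acid/HCl was added, then boiling, n-butanol extraction and A532 read. Values are nmol MDA/10 mg wet tissue from a tetramethoxypropane standard curve; mean ± S.E.M., ≥2 determinations in triplicate.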

Structure (SMILES)	inhibition [1]	IC50 [2]	Activity [3]
COc1ccc(/C=C/C=C2/SC(=O)NC2=O)cc1	51%		
O=C1NC(=O)/C(=C/c2ccc(/C=C/c3ccc(C(F)(F)F)cc3)cc2)S1	29%		
O=C(O)CN1C(=O)/C(=C\c2ccc3ccccc3c2)S/C1=N\c1ccccc1		2700 nM	
COc1ccc(/C=C/C=C2\SC(=O)N(CC(=O)O)C2=O)cc1		850 nM	Active
Cc1ccc(/C=C/C=C2\SC(=O)N(CC(=O)O)C2=O)cc1		1050 nM	Active
O=C1NC(=O)/C(=C\C=C\c2ccccc2)S1	31%		
O=C1NC(=O)/C(=C/C=C/c2ccc(C(F)(F)F)cc2)S1	65%		
O=C1NC(=O)/C(=C/c2ccc(/C=C/c3ccccc3)cc2)S1	inactive		
COc1ccc(/C=C/c2ccc(/C=C3\SC(=O)NC3=O)cc2)cc1	inactive		
O=C(O)CN1C(=O)S/C(=C\c2ccc(/C=C/c3ccccc3)cc2)C1=O		270 nM	Active
O=C(O)CN1C(=O)/C(=C\c2ccc(OCc3ccccc3)cc2)S/C1=N\c1ccccc1		4900 nM	
COc1ccc(/C=C/c2ccc(/C=C3\SC(=O)N(CC(=O)O)C3=O)cc2)cc1		250 nM	Active
Cc1ccc(/C=C/c2ccc(/C=C3\SC(=O)NC3=O)cc2)cc1	39%		
O=C(O)CN1C(=O)S/C(=C\C=C\c2ccccc2)C1=O		1320 nM	Active

Continued, in another order:

inhibition [1]	IC50 [2]	Structure (SMILES)	Activity [3]
	300 nM	O=C(O)CN1C(=O)S/C(=C\C=C\c2ccc(C(F)(F)F)cc2)C1=O	Active
46%		Cc1ccc(/C=C/C=C2/SC(=O)NC2=O)cc1	
	350 nM	Cc1ccc(/C=C/c2ccc(/C=C3\SC(=O)N(CC(=O)O)C3=O)cc2)cc1	Active
	4400 nM	O=C(O)CN1C(=O)/C(=C\c2ccc(Oc3ccccc3)cc2)S/C1=N\c1ccccc1	
	1250 nM	O=C(O)CN1C(=O)S/C(=C\c2ccc(/C=C/c3ccc(C(F)(F)F)cc3)cc2)C1=O	Active
	70 nM	O=C(O)CN1C(=O)S/C(=C\c2ccc(Oc3ccccc3)cc2)C1=O	
